Test results taken from ChEMBL document CHEMBL4346654 (Eur J Med Chem, 2019).
≈ marks a conversion by molar mass, not a printed value.

How the values were obtained:
Type in all cases: functional
Streptococcus pneumoniae [1] = assay: Antibacterial activity against penicillin-susceptible Streptococcus pneumoniae PU 09 expressing mef gene assessed as reduction in microbial growth by CLSI based two-fold broth dilution method
Streptococcus pneumoniae [2] = assay: Selectivity ratio of MBC to MIC for penicillin-susceptible Streptococcus pneumoniae PU 09 expressing mef gene
Summary of the method: (§1)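 Isolates were identified by 16S rDNA sequencing. MIC was determined by CLSI-recommended two-fold broth dilution. For MBC, samples from 1–8 fold MIC were transferred to culture medium and subcultured for 24 h without antibiotic.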

Staphylococcus aureus [3] = assay: Antibacterial activity against MLS-resistant Staphylococcus aureus PU 20 expressing constitutive ermC gene assessed as reduction in microbial growth by CLSI based two-fold broth dilution method
Streptococcus pyogenes [4] = assay: Antibacterial activity against MLS-resistant Streptococcus pyogenes 12-206 expressing constitutive ermA gene assessed as reduction in microbial growth by CLSI based two-fold broth dilution method
Streptococcus pyogenes [5] = assay: Bactericidal activity against Streptococcus pyogenes 12-207 expressing mef gene pretreated followed by subculture in absence of compound measured after 24 hrs; summary of the method: as §1
Staphylococcus aureus [6] = assay: Antibacterial activity against MLS-resistant Staphylococcus aureus PU 32 expressing inducible ermA gene assessed as reduction in microbial growth by CLSI based two-fold broth dilution method
Staphylococcus aureus [7] = assay: Bactericidal activity against MLS-resistant Staphylococcus aureus PU 20 expressing constitutive ermC gene pretreated followed by subculture in absence of compound measured after 24 hrs
Summary of the method: (§2)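 MBC assay. Following MIC determination by CLSI standard two-fold broth dilution, samples at 1–8 fold MIC were transferred to fresh culture medium. They were subcultured for 24 h without antibiotic. Isolates were identified by 16S rDNA sequencing. S. aureus ATCC 29213 was used as a control strain.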

Moraxella catarrhalis [8] = assay: Selectivity ratio of MBC to MIC for erythromycin-susceptible Moraxella catarrhalis 13L332; summary of the method: as §1
Streptococcus pyogenes [9] = assay: Selectivity ratio of MBC to MIC for Streptococcus pyogenes 12-207 expressing mef gene; summary of the method: as §1
Streptococcus pyogenes [10] = assay: Antibacterial activity against Streptococcus pyogenes 12-207 expressing mef gene assessed as reduction in microbial growth by CLSI based two-fold broth dilution method
Streptococcus pyogenes [11] = assay: Antibacterial activity against MLS-resistant Streptococcus pyogenes 01-968 expressing inducible ermB gene assessed as reduction in microbial growth by CLSI based two-fold broth dilution method
Streptococcus pneumoniae [12] = assay: Selectivity ratio of MBC to MIC for Streptococcus pneumoniae 07P390 expressing constitutive ermB gene; summary of the method: as §1
Streptococcus pneumoniae [13] = assay: Antibacterial activity against erythromycin-susceptible Streptococcus pneumoniae ATCC49619 assessed as reduction in microbial growth by CLSI based two-fold broth dilution method
Staphylococcus aureus [14] = assay: Selectivity ratio of MBC to MIC for MLS/methicillin-resistant Staphylococcus aureus PU 32 expressing inducible ermA gene
Summary of the method: (§3)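 MBC/MIC ratio. MIC was measured by CLSI standard two-fold broth dilution. MBC was measured by transferring samples at 1–8 fold MIC to culture medium and subculturing for 24 h without antibiotic. Isolates were identified by 16S rDNA sequencing.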

Streptococcus pneumoniae [15] = assay: Antibacterial activity against Streptococcus pneumoniae 07P390 expressing constitutive ermB gene assessed as reduction in microbial growth by CLSI based two-fold broth dilution method
Streptococcus pneumoniae [16] = assay: Bactericidal activity against Streptococcus pneumoniae 07P390 expressing constitutive ermB gene pretreated followed by subculture in absence of compound measured after 24 hrs; summary of the method: as §1
Haemophilus influenzae [17] = assay: Antibacterial activity against azithromycin-susceptible Haemophilus influenzae ATCC 49247 assessed as reduction in microbial growth by CLSI based two-fold broth dilution method
Moraxella catarrhalis [18] = assay: Bactericidal activity against erythromycin-susceptible Moraxella catarrhalis 13L332 pretreated followed by subculture in absence of compound measured after 24 hrs; summary of the method: as §1
Moraxella catarrhalis [19] = assay: Antibacterial activity against erythromycin-susceptible Moraxella catarrhalis 13L332 assessed as reduction in microbial growth by CLSI based two-fold broth dilution method
Streptococcus pyogenes [20] = assay: Bactericidal activity against MLS-resistant Streptococcus pyogenes 12-206 expressing constitutive ermA gene pretreated followed by subculture in absence of compound measured after 24 hrs; summary of the method: as §2
Streptococcus pyogenes [21] = assay: Selectivity ratio of MBC to MIC for MLS-resistant Streptococcus pyogenes 12-206 expressing constitutive ermA gene; summary of the method: as §3
Haemophilus influenzae [22] = assay: Bactericidal activity against azithromycin-susceptible Haemophilus influenzae ATCC 49247 pretreated followed by subculture in absence of compound measured after 24 hrs; summary of the method: as §1
Staphylococcus aureus [23] = assay: Bactericidal activity against MLS/methicillin-resistant Staphylococcus aureus PU 32 expressing inducible ermA gene pretreated followed by subculture in absence of compound measured after 24 hrs; summary of the method: as §2
Streptococcus pneumoniae [24] = assay: Bactericidal activity against penicillin-susceptible Streptococcus pneumoniae PU 09 expressing mef gene pretreated followed by subculture in absence of compound measured after 24 hrs; summary of the method: as §1
Streptococcus pneumoniae [25] = assay: Bactericidal activity against erythromycin-susceptible Streptococcus pneumoniae ATCC49619 pretreated followed by subculture in absence of compound measured after 24 hrs; summary of the method: as §1
Haemophilus influenzae [26] = assay: Selectivity ratio of MBC to MIC for azithromycin-susceptible Haemophilus influenzae ATCC 49247; summary of the method: as §1
Streptococcus pyogenes [27] = assay: Selectivity ratio of MBC to MIC for MLS-resistant Streptococcus pyogenes 01-968 expressing inducible ermB gene; summary of the method: as §3
Streptococcus pyogenes [28] = assay: Bactericidal activity against MLS-resistant Streptococcus pyogenes 01-968 expressing inducible ermB gene pretreated followed by subculture in absence of compound measured after 24 hrs; summary of the method: as §2
Streptococcus pneumoniae [29] = assay: Selectivity ratio of MBC to MIC for erythromycin-susceptible Streptococcus pneumoniae ATCC49619; summary of the method: as §1

SMILES	MIC (Streptococcus pneumoniae [1]) [µg/mL]	Selectivity ratio (Streptococcus pneumoniae [2])	MIC (Staphylococcus aureus [3]) [µg/mL]	MIC (Streptococcus pyogenes [4]) [µg/mL]	MBC (Streptococcus pyogenes [5]) [µg/mL]	MIC (Staphylococcus aureus [6]) [µg/mL]	Selectivity ratio (Moraxella catarrhalis [8])	Selectivity ratio (Streptococcus pyogenes [9])	MIC (Streptococcus pyogenes [10]) [µg/mL]	MIC (Streptococcus pyogenes [11]) [µg/mL]	MIC (Streptococcus pneumoniae [13]) [µg/mL]	Selectivity ratio (Staphylococcus aureus [14])	MIC (Streptococcus pneumoniae [15]) [µg/mL]	MBC (Streptococcus pneumoniae [16]) [µg/mL]	MIC (Haemophilus influenzae [17]) [µg/mL]	MBC (Moraxella catarrhalis [18]) [µg/mL]	MIC (Moraxella catarrhalis [19]) [µg/mL]	MBC (Haemophilus influenzae [22]) [µg/mL]	MBC (Staphylococcus aureus [23]) [µg/mL]	MBC (Streptococcus pneumoniae [24]) [µg/mL]	also measured
CC[C@H]1OC(=O)[C@@](C)(F)C(=O)[C@H](C)[C@@H](O[C@@H]2O[C@H](C)C[C@H](N(C)C)[C@H]2O)[C@](C)(OC)C[C@@H](C)/C(=N\OCC#Cc2ccc3c(c2)c(=O)c(C(=O)NC)cn3CC)[C@H](C)[C@H]2OC(=O)O[C@@]21C	0.25	4	128	0.125	1 (≈ 1.1 µM)	2	>8	4	0.25	≤ 0.002	≤ 0.008	>8	0.125	> 1	32	> 32	4	64 (≈ 70.1 µM)	> 16	1 (≈ 1.1 µM)	MBC (Staphylococcus aureus [7]): > 256 µg/mL; Selectivity ratio (Streptococcus pneumoniae [12]): >8; MBC (Streptococcus pyogenes [20]): > 1 µg/mL; Selectivity ratio (Streptococcus pyogenes [21]): >8; MBC (Streptococcus pneumoniae [25]): ≤ 0.008 µg/mL; Selectivity ratio (Haemophilus influenzae [26]): 2; Selectivity ratio (Streptococcus pyogenes [27]): >8; MBC (Streptococcus pyogenes [28]): > 0.016 µg/mL
CC[C@H]1OC(=O)[C@@](C)(F)C(=O)[C@H](C)[C@@H](O[C@@H]2O[C@H](C)C[C@H](N(C)C)[C@H]2O)[C@](C)(OC)C[C@@H](C)/C(=N\OCC#Cc2ccc3c(c2)c(=O)c(C(N)=O)cn3C2CC2)[C@H](C)[C@H]2OC(=O)O[C@@]21C	0.25	2	128	1	2 (≈ 2.2 µM)	1	>8	8	0.25	≤ 0.002	≤ 0.008	8	0.25	> 2	32	> 32	4	128 (≈ 140 µM)	8 (≈ 8.78 µM)	0.5 (≈ 0.549 µM)	MBC (Staphylococcus aureus [7]): > 256 µg/mL; Selectivity ratio (Streptococcus pneumoniae [12]): >8; MBC (Streptococcus pyogenes [20]): > 8 µg/mL; Selectivity ratio (Streptococcus pyogenes [21]): >8; MBC (Streptococcus pneumoniae [25]): ≤ 0.008 µg/mL; Selectivity ratio (Haemophilus influenzae [26]): 4; Selectivity ratio (Streptococcus pyogenes [27]): >8; MBC (Streptococcus pyogenes [28]): > 0.016 µg/mL
CC[C@H]1OC(=O)[C@@](C)(F)C(=O)[C@H](C)[C@@H](O[C@@H]2O[C@H](C)C[C@H](N(C)C)[C@H]2O)[C@](C)(OC/C=C/c2ccc3c(c2)c(=O)c(C(=O)NC)cn3CC)C[C@@H](C)/C(=N\OC)[C@H](C)[C@H]2OC(=O)O[C@@]21C	0.5	2	> 256	≤ 0.002	0.25 (≈ 0.273 µM)	0.25	8	4	0.062	≤ 0.002	≤ 0.008	>8	0.031	> 0.25	256	4 (≈ 4.37 µM)	0.5	> 256	> 2	1 (≈ 1.09 µM)	Selectivity ratio (Streptococcus pneumoniae [12]): >8; MBC (Streptococcus pyogenes [20]): > 0.016 µg/mL; Selectivity ratio (Streptococcus pyogenes [21]): >8; MBC (Streptococcus pneumoniae [25]): ≤ 0.008 µg/mL; Selectivity ratio (Streptococcus pyogenes [27]): >=4; MBC (Streptococcus pyogenes [28]): 0.008 µg/mL (≈ 0.00874 µM)
CC[C@H]1OC(=O)[C@H](C)[C@@H](O[C@H]2C[C@@](C)(OC)[C@@H](O)[C@H](C)O2)[C@H](C)[C@@H](O[C@@H]2O[C@H](C)C[C@H](N(C)C)[C@H]2O)[C@](C)(O)C[C@@H](C)CN(C)[C@H](C)[C@@H](O)[C@]1(C)O [AZITHROMYCIN]	8	2	> 256	> 256	16 (≈ 21.4 µM)	32	8	1	16	8	0.062	1	256	> 256	2	0.25 (≈ 0.334 µM)	0.031	8 (≈ 10.7 µM)	32 (≈ 42.7 µM)	16 (≈ 21.4 µM)	Selectivity ratio (Streptococcus pneumoniae [29]): 4; MBC (Streptococcus pneumoniae [25]): 0.25 µg/mL (≈ 0.334 µM); Selectivity ratio (Haemophilus influenzae [26]): 4; Selectivity ratio (Streptococcus pyogenes [27]): >8; MBC (Streptococcus pyogenes [28]): > 64 µg/mL
CC[C@H]1OC(=O)[C@@](C)(F)C(=O)[C@H](C)[C@@H](O[C@@H]2O[C@H](C)C[C@H](N(C)C)[C@H]2O)[C@](C)(OC/C=C/c2ccc3c(c2)c(=O)c(C(N)=O)cn3CC)C[C@@H](C)/C(=N\OC)[C@H](C)[C@H]2OC(=O)O[C@@]21C	0.25	1	> 256	≤ 0.002	0.25 (≈ 0.277 µM)	0.25	>8	4	0.062	≤ 0.002	≤ 0.008	>8	≤ 0.008	> 0.062	64	> 4	0.5	128 (≈ 142 µM)	> 2	0.25 (≈ 0.277 µM)	Selectivity ratio (Streptococcus pneumoniae [12]): >8; MBC (Streptococcus pyogenes [20]): > 0.016 µg/mL; Selectivity ratio (Streptococcus pyogenes [21]): >8; MBC (Streptococcus pneumoniae [25]): ≤ 0.008 µg/mL; Selectivity ratio (Haemophilus influenzae [26]): 2; Selectivity ratio (Streptococcus pyogenes [27]): >=4; MBC (Streptococcus pyogenes [28]): 0.008 µg/mL (≈ 0.00888 µM)
